From PubChem BioAssay
TAAR1 agonist: human TAAR1 agonists, primary screen, Fluo-8 calcium fluorescence, CHO RD-HGA16 cells; Trace amine-associated receptor 1 (Homo sapiens), Q96RJ0; vehicle wells 0%, saturating PEA agonist 100%; activation, % at 3 µM; 360,000 tested, 0.99% active; AID 624467, 2012;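 active = activation above the mean activation of all test compounds in the run plus 3 SD, cut at about 38% in these data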
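Test system: RD-HGA16 (CHO) cells co-expressing Gα16 and hTAAR1 / Benchmarks: DMSO vehicle as 0%, PEA at EC100 as 100% / Repeats: no replicates (n 1) / Measure: % activation from peak over basal fluorescence ratio, DMSO-to-PEA scaled / Timing: 17-24 h plating, Fluo-8 75 min 37 °C, 30 min RT / Technique: kinetic Fluo-8 calcium fluorescence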
GPR7 antag: GPR7 receptor antagonists, primary screen, cell-based, fluorescence, single concentration. AID 1861, 2009. Neuropeptides B/W receptor type 1 (Homo sapiens), P48145. GPR7-expressing cells, fluorescence antagonist assay. 290,000 tested, 1.1% active. inhibition, % at 4.4 µM; in the data active = inhibition above about 16%, passing the limit was not always enough;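 also: cells stimulated with the agonist NPW; 0% = agonist with vehicle and 100% = vehicle without agonist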
TAAR1 antagonist: human TAAR1 antagonists, primary screen, Fluo-8 calcium fluorescence, CHO RD-HGA16 cells. Trace amine-associated receptor 1 (Homo sapiens), Q96RJ0. antagonist. inhibition, % at 3 µM. 360,000 tested, 1.5% active;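 active = inhibition above a per-plate cutoff, the mean inhibition of test compounds on that plate plus 3 SD, cut at about 49% in these data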;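 also: 0% = DMSO plus EC80 beta-PEA response and 100% = DMSO alone without agonist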
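test system = CHO RD-HGA16 cells bearing hTAAR1 | replication = singlicate | controls = DMSO-only wells and EC80 β-PEA-stimulated wells | reagent = EC80 β-phenethylamine stimulus | read-out basis = percent inhibition of PEA-evoked calcium signal, max/basal emission ratio | schedule = seeding 17-24 h prior, 75-min 37 °C, 30-min RT dye loading | signal = kinetic Fluo-8 calcium fluorescence measurement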
TRPML3 agonist: human TRPML3 channel agonists, primary screen, cell-based, HEK293 TRPML3-YFP, Fluo-8 calcium fluorescence, 3 µM; Mucolipin-3 (Homo sapiens), Q8TDD5; 100% = the carbachol control signal; activation, % at 3 µM; 220,000 tested, 0.29% active; AID 1448, 2008;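 active = activation above its plate's cutoff, the mean activation of the plate's test wells plus 3 SD, cut at about 12% in these data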;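 also: 0% = DMSO only wells and 100% = carbachol wells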
Target sequence (Q8TDD5 whole entry, looked up): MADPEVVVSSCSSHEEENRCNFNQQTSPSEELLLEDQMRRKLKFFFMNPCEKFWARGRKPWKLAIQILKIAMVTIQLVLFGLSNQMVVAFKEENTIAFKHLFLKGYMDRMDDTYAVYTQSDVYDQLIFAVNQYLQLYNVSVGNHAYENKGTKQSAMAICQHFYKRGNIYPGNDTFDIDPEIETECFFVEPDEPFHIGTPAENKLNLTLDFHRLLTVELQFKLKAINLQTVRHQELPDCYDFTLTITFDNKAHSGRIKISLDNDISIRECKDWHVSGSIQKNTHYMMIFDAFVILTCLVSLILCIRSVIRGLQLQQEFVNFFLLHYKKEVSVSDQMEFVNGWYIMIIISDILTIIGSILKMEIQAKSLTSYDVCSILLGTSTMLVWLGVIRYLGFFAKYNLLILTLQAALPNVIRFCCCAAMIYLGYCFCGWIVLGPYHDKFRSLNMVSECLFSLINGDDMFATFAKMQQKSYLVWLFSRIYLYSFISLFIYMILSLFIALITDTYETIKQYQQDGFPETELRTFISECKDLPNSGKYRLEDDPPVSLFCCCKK
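Test system – HEK293 line with stable expression of human TRPML3-YFP channel · Control set – carbachol 87 µM final as high control (100%), DMSO as low control (0%) · Signal – Fluo-8 calcium dye fluorescence, ex 470-495, em 515-575 nm · Incubation – 1-h 37 °C dye load, 5-s basal, 120-s post-compound reads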
zfTRPN1 agonist: zebrafish TRPN1 channel agonists, primary screen, cell-based, HEK293, calcium fluorescence; transient receptor potential cation channel N1 (TRPN1/NompC), Danio rerio; HEK293 zebrafish TRPN1-YFP, Fluo-8 calcium fluorescence; 100% = response to 87 µM carbachol; activation, % at 3 µM; 220,000 tested, 0.18% active; AID 1424, 2008;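 active = activation above its plate's cutoff, the mean activation of test wells on that plate plus 3 SD, cut at about 19% in these data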;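 also: 0% = DMSO alone and 100% = 87 µM carbachol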
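Material: zebrafish TRPN1-YFP in HEK293 cells. Doses: one dose of 3 µM, 0.3% DMSO. Incubation: dye 1 h 37 °C plus 30 min RT. Measured by: intracellular calcium fluorescence with Fluo-8.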
LANA-H2A inh: blockers of LANA interaction with H2A/H2B – biochemical, FP readout, HTS, primary screen | Protein LANA1 (Human herpesvirus 8 type P (isolate GK18)), Q9QR71 | cell-free LANA-H2A/H2B peptide, fluorescence polarization | inhibition, % (no concentration beside the values) | 320,000 tested, 0.6% active | AID 2629, 2010; in the data active = inhibition mostly above about 10%, no sharp cut-off; inactive = mostly below about 6.7%
* marks the source's active call; other numbers are inactive results; nt = no result given; + = active, no number. Only some compounds are listed: those with a hit (about 3.4% of all), similar ones and a draw of the others.

SMILES	TAAR1 agonist	GPR7 antag	TAAR1 antagonist	TRPML3 agonist	zfTRPN1 agonist	LANA-H2A inh
c1ccc2c(c1)CCCN2Cc1nnc2n1CCCCC2	1	-9	7	1	0	59*
O=C(OCC(=O)c1c[nH]c2ccccc12)c1ccco1	28	-8	-23	0	1	-5
C[C@@H]1CN([C@@H](C)CO)C(=O)CCCn2cc(nn2)CO[C@H]1CN(C)C(=O)Nc1ccc(F)cc1	8	nt	1	nt	nt	nt
O=C(Nc1ccc(F)cc1)c1nn(-c2ccccc2)c(=O)cc1Cl	5	46*	21	0	-1	nt
CCc1ccccc1NC(=O)CN1CCN(C(=O)CNC(=O)c2ccccc2F)CC1	-2	nt	13	nt	nt	+
CC(C)(C)C(=O)c1c(N)[nH]c(C(=O)c2ccccc2)c1-c1c(F)cccc1F	0	nt	29	nt	nt	nt
Cc1c(C)c2c(OCC(=O)Nc3ccc(CCO)cc3)cc3c(c2oc1=O)CCC(C)(C)O3	2	12	51*	nt	nt	10
Cc1ccc(NC(=O)CCC(=O)N/N=C/c2ccccc2O)cc1	38*	7	-2	nt	nt	2
COC(=O)c1ccc(Cn2c(C)c(C(=O)Nc3cccc(Oc4ccccc4)c3)sc2=O)o1	11	nt	49*	nt	nt	nt
Cc1ccc2c(c1)S(=O)(=O)N(C)C(c1ccccc1)=C2	-1	nt	53*	nt	nt	nt
COc1ccccc1S(=O)(=O)N(C)C[C@H]1Oc2cc(Br)ccc2S(=O)(=O)N([C@H](C)CO)C[C@H]1C	7	nt	20	nt	nt	nt
COC(=O)C1=C(C)N(C)C(=NCC2CC2)NC1c1ccccc1 (stereo not given)	1	nt	-6	nt	nt	nt
COC(=O)/C=C1\OC(C)c2ccccc21 (stereo not given)	-1	nt	-24	nt	nt	nt
CCN(c1ccccc1)S(=O)(=O)c1cc(C(=O)Nc2ccc(F)c(F)c2)ccc1F	11	-4	56*	1	3	0
CCOC(=O)C(Cc1ccccc1)C(=O)c1ccco1 (stereo not given)	-1	nt	-2	nt	nt	-4
COc1ccc(NC(=O)Nc2ccc3oc(C)nc3c2)cc1	4	8	7	1	2	6
CCn1c(NC(=O)C(C)C)c2ccccc2nc1=O	4	3	18	0	-1	11*
Nc1ccn([C@@H]2O[C@H](CNC(=O)[C@@H](Cc3cn(COCc4ccccc4)cn3)NC=O)[C@@H](O)[C@H]2O)c(=O)n1	0	nt	-17	nt	nt	nt
CCc1ccc(N2C(=O)CN(Cc3cc(OC)c(OC)c(OC)c3)C2=S)cc1	8	-12	-8	-1	-1	-12
Cc1cccc(C(=O)NNC(=O)c2ccccc2)c1	2	5	2	0	-1	-3
OC(COc1ccc(Cl)cc1)CN1CCC(Cc2ccccc2)CC1 (stereo not given)	41*	2	8	nt	nt	0
Cc1cccc(C(=O)NC(=S)NCc2ccccc2)c1	-2	nt	-26	nt	nt	-5
CCn1c(SCc2nc(-c3cccs3)no2)nnc1-c1c[nH]c2ccccc12	18	14	50*	1	6	2
N/C(=N\OC(=O)c1cccs1)C1(c2ccc(Cl)cc2Cl)CC1	2	-18	-34	0	2	-3
